Results on 5 compounds are retold here after ChEMBL document CHEMBL4177580, “New 5-HT1A, 5HT2A and 5HT2C receptor ligands containing a picolinic nucleus: Synthesis, in vitro and in vivo pharmacological evaluation” (Bioorg Med Chem, 2017).

Activity calls are given as the source filed them.

For data set [1], the system named is Mus musculus. Nature of the data set: Induction of hypothermia in Swiss albino mouse assessed as reduction in body temperature at 5 mg/kg, ip measured after 60 mins post dose. It is filed as functional, organism-based. In a few lines: (§1)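 Normothermic male Swiss albino mice. Rectal temperature was taken by thermistor thermometer over 180 min (60 min before to 120 min after injection). Initial temperature was the mean of the readings at 60 and 30 min predose. Later readings were at 30, 60, 90 and 120 min, with Δt = final − initial. Data are mean ± SEM, by two-way ANOVA with Bonferroni test.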

For data set [2], the system named is Mus musculus. Nature of the data set: Induction of hypothermia in Swiss albino mouse assessed as reduction in body temperature at 5 mg/kg, ip measured after 30 mins post dose. The data set is classed as functional, organism-based. In a few lines:
as §1

In data set [3] the target is T1, 5-hydroxytryptamine receptor 1A (Rattus norvegicus, UniProt P19327).
T1 sequence (P19327 whole entry): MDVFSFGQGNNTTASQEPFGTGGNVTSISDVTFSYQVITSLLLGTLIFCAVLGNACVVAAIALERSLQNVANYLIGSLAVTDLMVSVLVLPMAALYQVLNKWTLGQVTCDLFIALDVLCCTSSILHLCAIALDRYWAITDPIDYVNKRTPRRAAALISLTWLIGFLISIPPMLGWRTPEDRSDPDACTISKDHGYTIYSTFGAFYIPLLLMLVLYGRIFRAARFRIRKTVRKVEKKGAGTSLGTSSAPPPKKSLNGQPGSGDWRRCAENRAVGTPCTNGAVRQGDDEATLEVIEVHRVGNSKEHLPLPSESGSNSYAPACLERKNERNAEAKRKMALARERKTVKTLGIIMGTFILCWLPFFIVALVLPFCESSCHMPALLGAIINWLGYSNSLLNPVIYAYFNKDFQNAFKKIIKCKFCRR
As to the kind of experiment: Displacement of [3H]-8-OH-DPAT from serotonin 5-HT1A receptor in Sprague-Dawley rat brain cortex homogenates incubated for 30 mins by liquid scintillation spectrometry.

Data set [4] has as its system Mus musculus. As to the kind of experiment: In-vivo 5-HT1A receptor agonist activity in Swiss albino mouse assessed as induction of lower lip retraction by measuring lower lip retraction score at 1 mg/kg, ip dosed 15 mins before test. The data set is classed as functional, organism-based.
Data set [5] has as its target 5-hydroxytryptamine receptor 2A (Rattus norvegicus) (UniProt P14842). The following applies: Sprague-Dawley, 0.1 uM.
In data set [6] the test system is Mus musculus. As to the kind of experiment: Anxiolytic-like activity in Swiss albino mouse assessed as increase in time spent in open arms at 5 mg/kg measured for 5 mins test period by elevated plus maze test. It is filed as functional, organism-based. In a few lines: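 Male Swiss albino mice (18-24 g) were tested in the elevated plus-maze by Lister's method. The reference drug was diluted in saline and given ip (10 ml/kg). Time in open arms was recorded. Results are mean ± SEM, analysed by one-way ANOVA and post hoc test, with the observer blind to treatment.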

The test system of data set [7] is Mus musculus. As to the kind of experiment: Antidepressant-like activity in Swiss albino mouse assessed as reduction in immobility time at 20 mg/kg, ip dosed 1 hr before test by forced swimming test. It is filed as functional, organism-based. The gist of the method: (§2)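 Male Swiss albino mice (18-24 g). The reference drug was diluted in saline and given ip (10 ml/kg) 1 h before testing. Each mouse swam for 6 min in a cylinder (25 cm high, 10 cm diameter) holding 10 cm of water at 23-25°C. Immobility was timed over the last 4 min. Data are mean ± SEM, analysed by one-way ANOVA with Dunnett's test.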

The subject of data set [8] is Mus musculus. Nature of the data set: Antidepressant-like activity in Swiss albino mouse assessed as reduction in immobility time at 15 mg/kg, ip dosed 1 hr before test by forced swimming test. It is filed as functional, organism-based. In a few lines:
as §2

In data set [9] the test system is Mus musculus. As to the kind of experiment: Toxicity in Swiss albino mouse assessed as reduction in spontaneous locomotor activity at 1.875 mg/kg, ip dosed 60 mins before test. It is filed as organism-based. The following applies: in vivo, 1 h. The gist of the method: (§3)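 Spontaneous locomotion: mice dosed i.p. 60 min before being placed individually in an actometer for 30 min. Distance travelled read at 6 and 30 min. Cages cleaned with 70% ethanol between animals. One-way ANOVA with Dunnett's; mean ± SEM of one experiment.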

Data set [10] deals with T2, Adrenergic receptor alpha-1 (Rattus norvegicus, UniProt P15823+P23944+P43140).
T2 sequence (P15823 whole entry): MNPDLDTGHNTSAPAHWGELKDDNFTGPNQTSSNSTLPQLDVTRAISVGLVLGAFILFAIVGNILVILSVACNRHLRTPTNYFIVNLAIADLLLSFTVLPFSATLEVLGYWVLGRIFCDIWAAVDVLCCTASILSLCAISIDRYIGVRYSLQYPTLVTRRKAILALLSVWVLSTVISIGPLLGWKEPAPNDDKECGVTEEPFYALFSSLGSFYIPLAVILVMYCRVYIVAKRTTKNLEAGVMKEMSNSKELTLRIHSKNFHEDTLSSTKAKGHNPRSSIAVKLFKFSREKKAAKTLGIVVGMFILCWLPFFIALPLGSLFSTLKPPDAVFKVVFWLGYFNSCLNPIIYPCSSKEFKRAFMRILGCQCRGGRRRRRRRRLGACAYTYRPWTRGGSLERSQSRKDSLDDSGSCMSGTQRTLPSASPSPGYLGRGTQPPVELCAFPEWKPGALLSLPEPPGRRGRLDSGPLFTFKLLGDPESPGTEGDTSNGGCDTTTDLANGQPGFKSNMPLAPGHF
T2 sequence (P23944 whole entry): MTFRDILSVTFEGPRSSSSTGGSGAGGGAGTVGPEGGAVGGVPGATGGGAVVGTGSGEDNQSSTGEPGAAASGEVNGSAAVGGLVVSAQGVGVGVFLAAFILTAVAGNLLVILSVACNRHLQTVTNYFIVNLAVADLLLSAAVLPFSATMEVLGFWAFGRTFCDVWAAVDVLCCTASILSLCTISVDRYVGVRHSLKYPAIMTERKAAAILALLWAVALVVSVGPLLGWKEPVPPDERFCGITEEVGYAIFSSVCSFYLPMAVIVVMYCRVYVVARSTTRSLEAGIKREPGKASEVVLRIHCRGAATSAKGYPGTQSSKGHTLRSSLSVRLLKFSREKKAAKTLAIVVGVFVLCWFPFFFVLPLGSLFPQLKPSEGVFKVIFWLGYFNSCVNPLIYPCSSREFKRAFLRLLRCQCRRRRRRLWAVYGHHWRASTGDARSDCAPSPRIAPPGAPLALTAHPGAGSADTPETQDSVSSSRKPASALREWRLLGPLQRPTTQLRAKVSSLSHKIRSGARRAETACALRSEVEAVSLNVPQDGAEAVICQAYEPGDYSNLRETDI
T2 sequence (P43140 whole entry): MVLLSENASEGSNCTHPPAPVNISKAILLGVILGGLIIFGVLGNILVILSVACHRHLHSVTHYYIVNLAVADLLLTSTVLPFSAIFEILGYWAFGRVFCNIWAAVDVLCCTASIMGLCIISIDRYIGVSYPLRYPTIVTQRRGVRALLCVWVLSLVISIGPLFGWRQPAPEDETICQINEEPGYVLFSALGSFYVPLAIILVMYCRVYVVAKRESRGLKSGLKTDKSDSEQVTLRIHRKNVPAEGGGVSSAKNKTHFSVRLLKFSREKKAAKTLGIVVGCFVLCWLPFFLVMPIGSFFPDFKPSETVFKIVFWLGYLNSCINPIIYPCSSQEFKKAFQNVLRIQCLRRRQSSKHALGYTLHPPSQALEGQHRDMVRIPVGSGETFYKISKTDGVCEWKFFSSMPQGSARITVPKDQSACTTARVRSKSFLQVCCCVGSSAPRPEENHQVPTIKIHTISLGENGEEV
As to the kind of experiment: Displacement of [3H]prazosin from adrenergic alpha1 receptor in rat cerebral cortex.

For data set [11], the system named is Mus musculus. Nature of the data set: Toxicity in Swiss albino mouse assessed as reduction in spontaneous locomotor activity at 30 mg/kg, ip dosed 60 mins before test and measured after 30 mins. The settings on record: in vivo, 0.5 h. The data set is classed as organism-based. The gist of the method:
as §3

Data set [12] deals with Mus musculus. Nature of the data set: Induction of hypothermia in Swiss albino mouse assessed as reduction in body temperature at 15 mg/kg, ip measured after 120 mins post dose. The data set is classed as functional, organism-based. In a few lines: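 Normothermic male Swiss mice; rectal thermistor readings over 180 min. Baseline is the mean of readings 60 and 30 min before dosing; readings at 30, 60, 90, 120 min post-injection; Δt = tf − ti. Test compounds i.p. (DMSO/methylcellulose); 8-OH-DPAT (5 mg/kg) and WAY 100635 (0.1 mg/kg) s.c. in water. Two-way ANOVA, Bonferroni.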

In data set [13] the test system is Mus musculus. Nature of the data set: Antidepressant-like activity in Swiss albino mouse assessed as reduction in immobility time at 1.875 mg/kg, ip dosed 1 hr before test by forced swimming test. It is filed as functional, organism-based. In a few lines: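 Male Swiss albino mice (18–24 g), compound i.p. in 0.1% DMSO/0.5% methylcellulose 1 h pre-test. Porsolt swim: cylinder 25 cm high, 10 cm diameter, 10 cm water at 23–25°C, 6 min session; immobility scored over last 4 min. Blind observer; one-way ANOVA with Dunnett's; mean ± SEM.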

In data set [14] the test system is Mus musculus. As to the kind of experiment: Toxicity in Swiss albino mouse assessed as reduction in spontaneous locomotor activity at 30 mg/kg, ip dosed 60 mins before test and measured after 6 mins. It is filed as organism-based. The settings on record: in vivo, 0.1 h. In a few lines:
as §3

Data set [15] concerns Mus musculus. As to the kind of experiment: Toxicity in Swiss albino mouse assessed as reduction in spontaneous locomotor activity at 15 mg/kg, ip dosed 60 mins before test and measured after 30 mins. The data set is classed as organism-based. The following applies: in vivo, 0.5 h. The gist of the method:
as §3

Another data set concerns the target D(2) dopamine receptor (Homo sapiens, UniProt P14416). Nature of the data set: Displacement of [3H]methyl-spiperone from human recombinant dopamine D2 receptor expressed in HEK293 cells. It is filed as cell-based.
For data set [16], the system named is Mus musculus. As to the kind of experiment: Toxicity in Swiss albino mouse assessed as reduction in spontaneous locomotor activity at 60 mg/kg, ip dosed 60 mins before test and measured after 6 mins. The data set is classed as organism-based. The settings on record: in vivo, 0.1 h. In a few lines: as §3
Data set [17] concerns Mus musculus. As to the kind of experiment: Toxicity in Swiss albino mouse assessed as induction of impairment of motor coordination by measuring reduction in time spent on rota-rod at 30 mg/kg, ip dosed 60 mins before test by rotarod test. The settings on record: in vivo, 1 h. It is filed as organism-based. In a few lines: (§4)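 Rotarod in male Swiss mice, i.p. dosing 60 min pre-test: impairment is inability to stay 1 min on a rod turning at 18 rpm, after 3 days of daily training. Mean ± SEM of 2 independent experiments; one-way ANOVA with Dunnett's.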

Data set [18] concerns Mus musculus. Nature of the data set: Toxicity in Swiss albino mouse assessed as effect on motor coordination at 1.875 to 7.5 mg/kg, ip dosed 60 mins before test by Chimney test. The data set is classed as organism-based. The settings on record: in vivo, 1 h, in the assay text read “3.75 to 60 mg/kg” for “1.875 to 7.5 mg/kg”. In a few lines: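 Chimney test in male Swiss mice after i.p. dosing 60 min earlier: impairment defined as failure to climb backwards up a tube (3 cm inner diameter, 25 cm long) within 60 s. Animals pre-trained once daily for 3 days. One-way ANOVA with Dunnett's.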

Data set [19] has as its system Mus musculus. As to the kind of experiment: Toxicity in Swiss albino mouse assessed as reduction in spontaneous locomotor activity at 60 mg/kg, ip dosed 60 mins before test and measured after 30 mins. It is filed as organism-based. The settings on record: in vivo, 0.5 h. In a few lines: as §3
The test system of data set [20] is Mus musculus. Nature of the data set: Toxicity in Swiss albino mouse assessed as induction of impairment of motor coordination by measuring reduction in time spent on rota-rod at 60 mg/kg, ip dosed 60 mins before test by rotarod test. The settings on record: in vivo, 1 h. The data set is classed as organism-based. The gist of the method:
as §4

For data set [21], the system named is Mus musculus. As to the kind of experiment: Anxiolytic-like activity in Swiss albino mouse assessed as increase in time spent in open arms at 1.875 to 7.5 mg/kg measured for 5 mins test period by elevated plus maze test. The data set is classed as functional, organism-based.

Sequence of 5-hydroxytryptamine receptor 2A (Rattus norvegicus) (P14842 whole entry): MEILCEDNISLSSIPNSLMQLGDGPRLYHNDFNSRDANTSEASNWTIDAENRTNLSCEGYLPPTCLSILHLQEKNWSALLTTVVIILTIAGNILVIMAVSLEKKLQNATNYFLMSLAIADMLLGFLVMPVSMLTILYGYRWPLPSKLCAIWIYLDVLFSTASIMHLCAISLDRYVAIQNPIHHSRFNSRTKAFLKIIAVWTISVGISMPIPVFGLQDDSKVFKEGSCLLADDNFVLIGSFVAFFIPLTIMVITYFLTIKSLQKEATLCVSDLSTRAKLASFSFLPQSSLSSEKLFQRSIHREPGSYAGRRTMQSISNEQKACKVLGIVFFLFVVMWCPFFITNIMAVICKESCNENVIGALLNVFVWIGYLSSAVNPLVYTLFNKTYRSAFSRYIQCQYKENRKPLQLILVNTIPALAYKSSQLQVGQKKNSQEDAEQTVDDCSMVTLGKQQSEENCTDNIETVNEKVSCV
Sequence of D(2) dopamine receptor (P14416 whole entry): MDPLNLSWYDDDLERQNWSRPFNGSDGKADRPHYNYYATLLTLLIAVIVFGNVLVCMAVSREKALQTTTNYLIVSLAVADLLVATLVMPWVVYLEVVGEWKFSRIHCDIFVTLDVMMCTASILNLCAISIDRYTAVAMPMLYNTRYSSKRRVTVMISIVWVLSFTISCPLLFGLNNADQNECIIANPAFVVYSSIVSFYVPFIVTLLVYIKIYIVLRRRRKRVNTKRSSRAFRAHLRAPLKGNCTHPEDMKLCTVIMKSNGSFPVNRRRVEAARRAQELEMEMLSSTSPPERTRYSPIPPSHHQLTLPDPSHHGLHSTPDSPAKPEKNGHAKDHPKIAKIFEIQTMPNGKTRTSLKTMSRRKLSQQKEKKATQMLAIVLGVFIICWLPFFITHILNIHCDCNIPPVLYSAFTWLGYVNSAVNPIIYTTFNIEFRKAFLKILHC

In the case of `CCN(CC)C1CCc2cccc(O)c2C1` (configuration not stated), the result with Mus musculus [1], with Mus musculus [2] and in the data set on Mus musculus [4] was Active. In data set [3], this compound yielded a Ki of 0.8 nM.

As for `O=C(c1ccc(F)cc1)C1CCN(CCn2c(=O)[nH]c3ccccc3c2=O)CC1`, in [5], the inhibition result is “Active”.

As to `O=C1CC2(CCCC2)CC(=O)N1CCCCN1CCN(c2ncccn2)CC1`, the result in the data set with Mus musculus [6] was Active.

In the case of `CNCCC(Oc1ccc(C(F)(F)F)cc1)c1ccccc1` (configuration not stated), the result in the data set with Mus musculus [7] and in the data set on Mus musculus [8] was Active.

Turning to `O=C(NCCN1CCN(c2ccc(Cl)cc2)CC1)c1ccccn1`, the Activity result in the data set with Mus musculus [9] is reported as “Non-Toxic”; in the data set on Mus musculus [11], “Toxic”; with Mus musculus [14], “Toxic”; with Mus musculus [15], “Toxic”; in the data set on Mus musculus [16], “Toxic”; in the data set with Mus musculus [17], “Toxic”. For the same compound, the Activity entry is “Non-Toxic” in the data set on Mus musculus [18], “Toxic” in the data set on Mus musculus [19] and “Toxic” in the data set on Mus musculus [20]. Also, the Ki came to 76 nM in [10] and 2300 nM on D(2) dopamine receptor. In addition, the result in the data set with Mus musculus [12], in the data set with Mus musculus [13] and in the data set with Mus musculus [21] was Active.
